This is one part of a sample in which hits are shown more often than they occur.
697 NFkB inh: inhibitors of PMA/ionomycin-induced NF-kB reporter, 697 cells, primary screen, B-cell NF-kB inhibitor project, cell-based, luminescence, uHTS; AID 435022, 2010; 697 B-cell NF-kB luciferase reporter, 16 h; 330,000 tested, 0.33% active; inhibition, % at 4 µM; in the data active means inhibition above about 35%
CHOP inhibitor: inhibitors of CHOP promoter induction, primary screen, cell-based, unfolded protein response, luciferase reporter; inhibition, % at 10 µM; CHO-K1 CHOP-promoter luciferase, tunicamycin-induced, 15-18 h; 220,000 tested, 3.8% active;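 active means compounds that reduced the stress-induced luciferase reporter signal by more than about 70% of percent inhibition, limit read from the data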;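 further: 0% = tunicamycin plus vehicle and 100% = wells without tunicamycin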
CHOP UPR activ: activators of apoptotic CHOP UPR arm, primary screen, cell-based, CHO-CHOP luciferase reporter, luminescence, uHTS | UPR activation; percent of tunicamycin response over DMSO baseline | activation, % at 10 µM | 330,000 tested, 0.34% active;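 active means at 10 µM dose, activation of 40% or more, normalized to positive control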;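 further: 100% = tunicamycin at 10 µg/mL and 0% = DMSO alone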
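assay system = CHO CHOP reporter cells | amount = 500 CHO-CHOP cells per well | buffer or medium = F12 with 10% FBS | incubation = 16-18 h cell attachment, then 6 h compound exposure, 37 °C | detection = luminescence read with Steady-Glo | read-out = percent activation relative to tunicamycin control | controls = tunicamycin high control, DMSO low control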
UPR XBP1 act: activators of adaptive XBP1 UPR arm, primary screen, cell-based, CHO-XBP1 luciferase reporter, luminescence, uHTS; IRE1-XBP1 UPR activation; percent of tunicamycin response, DMSO as zero; activation, % at 20 µM; 330,000 tested, 0.33% active; AID 463104, 2010;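 active means versus positive control, 20 µM dose yields 30% or more activation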;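 further: 100% = tunicamycin at 10 µg/mL and 0% = DMSO only wells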
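Material: CHO cell line with stable XBP1 luciferase reporter; schedule: 16-18 h cell attachment at 37 °C, then 6 h compound exposure; signal: glow luminescence from Steady-Glo reagent; medium: serum-containing F12 medium, 10% FBS; benchmarks: tunicamycin 10 µg/mL and vehicle-only wells; read-out: percent activation relative to tunicamycin reference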
Jurkat NFkB inh: inhibitors of induced NF-kB luciferase reporter, primary screen, TCR NF-kB activation inhibitor project, cell-based, luminescence, uHTS. AID 435003, 2010. inhibition, % at 4 µM. Jurkat, PMA/ionomycin-induced NF-kB luciferase reporter. 330,000 tested, 0.53% active; in the data active means inhibition above about 50%
Numbers without * were called inactive; . = not tested or not shown.

SMILES | 697 NFkB inh | CHOP inhibitor | CHOP UPR activ | UPR XBP1 act | Jurkat NFkB inh
Cc1c(C(=O)Nc2ccc(F)cc2)oc2ccc(S(=O)(=O)N3CCCC3)cc12 | 2.7 | 18.2 | -0.7 | -1.5 | -2.9
Cc1[nH][nH]c(=O)c1C(c1c(C)[nH][nH]c1=O)c1cn(Cc2ccccc2Cl)c2ccccc12 | . | -10.3 | . | . | .
COc1cc(OC)cc(C(=O)N[C@H](C(=O)NCCc2ccc(S(N)(=O)=O)cc2)C(C)C)c1 | -12.7 | . | 0.5 | -0.3 | -10.1
CSCCC(NS(=O)(=O)c1cccc(C(F)(F)F)c1)C(=O)N(C)CCOc1ccc(Cl)cc1 (configuration not stated) | -0.6 | . | -2.4 | -5.2 | -2.0
CC1(C)Nc2ccccc2C(=O)N1c1ccccc1 | 1.4 | . | 4.5 | -3.7 | 4.4
Cc1ccccc1C(=O)Nc1sc(C)c(C)c1C(=O)c1ccccc1 | -14.4 | 58.3 | 0.2 | 0.9 | 5.6
COc1ccc(/C=N/NC(=O)c2ccc(COc3ccccc3Cl)o2)c(OC)c1C | -0.9 | 86.8* | 12.0 | 6.8 | 11.9
Nc1nc(-c2ccccc2)c(-c2ccc([N+](=O)[O-])cc2)s1 | -14.3 | 74.2* | 4.1 | -0.5 | 7.4
CCOc1ccc(N2C(=O)CN(CC(=O)OC)C2=S)cc1 | 15.4 | 4.3 | -0.3 | -3.6 | 13.2
NC(=O)C(c1ccc(Cl)cc1)c1ccc(Sc2ccc(Cl)cc2)nn1 (configuration not stated) | -4.9 | 82.9* | -1.2 | -2.6 | 11.3
CC(C)[C@H](NC(=O)OC(C)(C)C)c1nnc(SCC(=O)Nc2ccc(Br)cc2)o1 | -3.2 | 73.2* | 1.0 | -3.1 | -1.9
CCOc1ccc(NC(=O)Nc2cc(OCC(F)(F)F)cc(OCC(F)(F)F)c2)cc1 | -0.1 | 73.3* | 11.7 | -0.7 | 8.6
Cc1cc(C2=NNC(=NC3CC3)SC2)c(C)n1Cc1ccco1 | . | 95.5* | . | . | .
Cc1nn(Cc2ccccc2)c(Cl)c1C(=O)OC(C)C#N (configuration not stated) | -8.7 | 16.6 | 0.7 | -0.5 | -0.2
Cc1ccc(S(=O)(=O)NCCC(=O)N2CCCCCCC2)cc1 | 0.7 | . | 0.5 | 1.2 | -8.9
CC1CCN(S(=O)(=O)c2ccc(Br)s2)CC1 | -14.7 | 75.0* | -0.4 | -1.2 | 14.9
Cc1cccc(C(=O)NNC(=O)C23CC4CC(CC(C4)C2)C3)c1O | 2.5 | . | 0.1 | -3.1 | 15.2
Cc1ccc(NC(=O)C(=O)NNC(=O)c2ccccc2C)cc1Cl | -15.1 | 70.8* | -1.6 | -0.2 | 7.3
C(=N\n1cnnc1)/c1cn(Cc2ccccc2)c2ccccc12 | 1.6 | 25.5 | -2.6 | 4.2 | 5.8
O=C(N/N=C/c1ccccn1)c1cc(C2CC2)nc2ccccc12 | -0.4 | . | -1.7 | 5.2 | -6.8
O=C(CCC1CCCCC1)Nc1ccccc1O | -72.3 | 73.1* | 3.1 | 4.5 | -83.6
Nn1c(-c2ccc(F)cc2)nc2ccccc2c1=O | 4.1 | . | 0.6 | 0.0 | 7.3
O=C(Cc1ccccc1)Nc1ccccc1N1CCCC1 | 13.9 | 11.6 | 2.1 | -1.4 | 2.6
CC1(C)CC(=O)C(C=Nc2ccc(O)c(N=CC3=C(O)CC(C)(C)CC3=O)c2)=C(O)C1 | -13.3 | 30.7 | 5.2 | 11.9 | 6.4
CCn1ccnc1CN(C)Cc1cn(-c2ccc(C)cc2)nc1-c1cccc(C)c1 | 5.9 | 82.6* | 1.0 | -0.2 | -4.5
SMILES | 697 NFkB inh | CHOP inhibitor | CHOP UPR activ | UPR XBP1 act | Jurkat NFkB inh
CSc1ccc(C2C(C#N)=C(N)Oc3c2ccc(=O)c2c(C)oc(C)c32)cc1 (configuration not stated) | -6.8 | 82.7* | -4.5 | -1.0 | -18.0
Cc1ccc(C(=O)N/N=C\c2cc3c(cc2Br)OCO3)s1 | -59.7 | 92.9* | 6.0 | 7.5 | 17.1
O=c1[nH]c(=O)c2nc(-c3ccc(Cl)cc3)cnc2[nH]1 | 13.6 | 41.4 | 1.9 | -2.1 | 11.1
CC(C)(C)C(=O)O/N=C(\N)c1ccc(Oc2cc(Cl)cc(Cl)c2)c([N+](=O)[O-])c1 | 1.4 | 6.4 | 1.2 | -6.0 | -9.6
O=C1CCCCC1C(Nc1ccc(Br)cc1)c1ccccc1 (configuration not stated) | 14.9 | 79.8* | -0.9 | 3.2 | -12.6
Cc1nn(-c2ccccc2)c(C)c1/C=N/NC(=O)c1cccs1 | -81.7 | -9.7 | 3.8 | 8.7 | -40.5
O=[N+]([O-])c1ccc(CSc2nc3ccccc3o2)cc1 | -228.7 | 84.2* | 1.4 | 2.5 | -149.9
CN(C(=O)c1ccc2c(c1)C(=O)N(CCC1=CCCCC1)C2=O)C1CCCCC1 | -11.1 | 99.2* | 3.1 | 2.7 | 10.9
Cc1cccc(NC(=O)CNc2cc(C)ccc2C)c1 | -4.8 | 77.3* | 2.6 | 0.1 | -25.3
CCCCn1c(N)c(N(CCC(C)C)C(=O)C2CCN(C(=O)c3ccccc3C)CC2)c(=O)[nH]c1=O | -8.4 | . | -0.4 | 2.3 | -6.4
Cc1ccc(-n2ncc3c(=O)n(CC(=O)N4CCN(c5ccccc5)CC4)cnc32)cc1 | -5.8 | 82.2* | 0.1 | -1.7 | -1.5
Cc1c(C(=O)Nc2ccc(F)c(F)c2)oc2ccc(S(=O)(=O)N3CCCCC3)cc12 | -12.0 | 75.4* | 4.4 | -1.2 | 6.9
COc1cccc(NC(=O)N2CCCC2C(=O)NC23CC4CC(CC(C4)C2)C3)c1 (configuration not stated) | 4.3 | . | -0.8 | -0.2 | -18.4
COc1ccc(CC(=O)Nc2ccncc2Cl)cc1 | -17.7 | . | 3.0 | -5.7 | 23.9
CN(Cc1ccccc1)C(=O)COC(=O)C1CCN(S(=O)(=O)c2ccc3c(c2)OCCO3)CC1 | 24.8 | . | -1.0 | -5.4 | 13.5
COc1ccc(OC)c(Nc2nc3nonc3nc2N2CCCC(C)C2)c1 (configuration not stated) | -7.9 | 77.3* | 0.0 | 2.5 | 8.6
COc1cc(C)ccc1OCCOc1c(C)cccc1Cl | -11.4 | 70.7* | 3.0 | 0.2 | -31.5
O=C(Nc1ccc(Cl)cc1Cl)NC1CCCC1 | -49.3 | -6.2 | 4.3 | 0.6 | -25.8
CCC1Sc2ccc(S(=O)(=O)CCC(=O)Nc3c(Cl)cc(OC)cc3OC)cc2NC1=O (configuration not stated) | -5.4 | . | 2.4 | -4.1 | 6.9
Cc1cccc(N2CCN(CC(=O)NCC3CCCCC3)CC2)c1C | -21.1 | 75.8* | -0.3 | -4.7 | -24.1
CC1CCc2ccc(F)cc2N1S(=O)(=O)c1cccs1 (configuration not stated) | 9.9 | 82.9* | -1.1 | 0.4 | 17.6
COc1ccc2[nH]c(=O)c(C(c3nnnn3C3CCCC3)N(C)C3CCCCC3)cc2c1 (configuration not stated) | 5.0 | 75.1* | -0.1 | -1.2 | 16.8
CCCCCCNC(=O)CCc1nc2cccnc2n1Cc1ccc(OC)cc1 | 4.6 | . | -0.3 | -4.0 | -3.4
